CHOP inhibitor: inhibitors of CHOP induction in ER stress response; CHO-K1 CHOP-promoter luciferase, tunicamycin-induced, 15-18 h; inhibition, % at 10 µM; 220,000 compounds, 3.8% hits; AID 2732;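 active = compounds that reduced the stress-induced luciferase reporter signal by more than about 70% of percent inhibition, limit read from the data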;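 also: 0% = tunicamycin plus vehicle and 100% = wells without tunicamycin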
Beta2AR agonist: activates human beta-2 adrenergic receptor causing internalization; P07550; Am2.2-beta2AR cells, FAP receptor internalization, flow cytometry; response, % (test concentration not listed); 340,000 compounds, 0.43% hits; AID 504454;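 active = response above a set limit, near 3 SD of response in nonfluorescent compounds, cut at about 42% in these data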
CHOP UPR activ: activators of apoptotic arm of unfolded protein response (CHOP); CHO-CHOP luciferase reporter, UPR activation, luminescence; percent of tunicamycin response over DMSO baseline; activation, % at 10 µM; 330,000 compounds, 0.34% hits;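 active = at 10 µM dose, activation of 40% or more, normalized to positive control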;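 also: 100% = tunicamycin at 10 µg/mL and 0% = DMSO alone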
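Dosing – one dose, 10 µM in 0.5% DMSO · System – CHO-CHOP cells, stable luciferase reporter of PERK-eIF2a-CHOP signalling · Input – 500 cells/well · Control set – tunicamycin 10 µg/mL final as positive, DMSO-only wells as negative · Timing – 6 h compound treatment, 37 °C · Measure – % activation vs tunicamycin · Technique – luminescence read with Steady-Glo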
pCIP destab: compounds decreasing mouse p/CIP protein stability; Q05BA5; F442A p/CIP-EGFP cells, EGFP fluorescence, 16 h; decrease of EGFP signal, % at 10 µM; 290,000 compounds, 0.01% hits; AID 1984;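 active = EGFP signal decrease of at least 30% at 10 µM or well 3 SD below plate mean, unless failing retest; inactive = the rest, including hits failing retest or dose response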
Dynein cargo inh: dynein cargo transport inhibition; 3617.4 mouse cells, GR-EGFP nuclear translocation imaging; test concentration mostly 20 µM; stimulated with dexamethasone, 1 µM; active compounds read low; z-score, hits read low; 220,000 compounds, 0.47% hits; AID 1381;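 active = plate z-score of nuclear minus cytoplasmic receptor signal below a set negative limit, without overly bright fluorescence or cell loss, cut at about -3.5 in these data, passing the limit was not always enough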;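 also: z-score of nuclear minus cytoplasmic ring GR-EGFP intensity difference per well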
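Also added – dexamethasone, 1.0 µM final · Buffer or medium – tet-free, stripped-serum medium · Schedule – induction 48 h, compound 1 h, agonist 30 min · Detection – formaldehyde fixation, Hoechst nuclear stain, 10x automated fluorescence imaging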
UPR XBP1 act: activators of adaptive arm of unfolded protein response (XBP1); CHO-XBP1 luciferase reporter, IRE1-XBP1 UPR activation, luminescence; percent of tunicamycin response, DMSO as zero; activation, % at 20 µM; 330,000 compounds, 0.33% hits;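 active = versus positive control, 20 µM dose yields 30% or more activation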;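 also: 100% = tunicamycin at 10 µg/mL and 0% = DMSO only wells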
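Material: CHO cell line with stable XBP1 luciferase reporter; schedule: 16-18 h cell attachment at 37 °C, then 6 h compound exposure; signal: glow luminescence from Steady-Glo reagent; medium: serum-containing F12 medium, 10% FBS; benchmarks: tunicamycin 10 µg/mL and vehicle-only wells; read-out: percent activation relative to tunicamycin reference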
UPR XBP1 confirm: confirmation of adaptive unfolded protein response (XBP1) activators | activation, % at 20 µM | CHO-XBP1 IRE1-XBP1 luciferase reporter, luminescence | shares compounds with UPR XBP1 act | AID 485299 | 1,000 compounds, 63% hits;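 active = reporter signal at least 30% of the positive control's activation in two or more of four replicate wells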;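 also: plate controls were DMSO negative control for no effect and tunicamycin 10 µg/mL positive control for full effect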
* marks the source's active call; other numbers are inactive results; . = no result shown. Only a selection was taken, and hits are over-represented in it overall.

SMILES | CHOP inhibitor | Beta2AR agonist | CHOP UPR activ | pCIP destab | Dynein cargo inh | UPR XBP1 act | UPR XBP1 confirm
CCOC(=O)c1nnc(-c2ccccc2)nc1Sc1c(Cl)cccc1Cl | 14 | 22 | 26 | -6 | -1.3 | 47* | 97*
Cc1ccc2c(c1)C(c1ccc(N3CCOCC3)cc1)=NNC(c1cccs1)=N2 | -12 | -10 | -2 | 7 | -0.0019 | 62* | 57*
CC1=CC(C)(C)n2c(O)c(N=NC(N)=S)c3cc(C)cc1c32 | 35 | -8 | 22 | 6 | -0.39 | 31* | 3
Cn1cc(Cl)c(C(=O)Nc2nc3ccccc3s2)n1 | 15 | -9 | 0 | 2 | 0.033 | -3 | .
COc1ccc(OC)c(-c2nnc3n2N=C(c2ccc(OC)c(OC)c2)CS3)c1 | . | 12 | 0 | . | . | 37* | 42*
CC(=O)c1cc2c(cc1NC(=O)Cn1cnc3ccccc3c1=O)OCO2 | . | 0 | 1 | . | . | -2 | .
CC/C(=N\NC(=O)c1ccncc1)C12CC3CC(CC(C3)C1)C2 | 30 | 2 | -2 | 4 | 2.7 | -2 | .
COc1ccc(-c2sc3ccccc3c2-c2ccc(OCCN(C)C)cc2)cc1 | . | 18 | 12 | . | . | 44* | 58*
COC(=O)CSc1nnc2n1C(C)(C)Cc1ccccc1-2 | 19 | 4 | -1 | -17 | -0.98 | 1 | .
COC(=O)c1ccc(CSc2nc3ccccc3c(=O)n2-c2ccc(OC)c(OC)c2)o1 | 20 | 13 | -1 | -15 | 0.83 | 8 | .
O=C(Nc1ccc(-n2nncc2-c2ccco2)cc1)c1cc2ccccc2oc1=O | -12 | 4 | 6 | -6 | -1.2 | 67* | 1
O=C(/C=C/c1cccc(Cl)c1)Nn1c(-c2cccs2)nc2ccccc2c1=O | 17 | 3 | -1 | 13 | -0.3 | -1 | .
O=C(N=Nc1c(O)n(C2OC(=O)c3ccccc32)c2ccccc12)c1ccc(O)cc1 (stereo unspecified) | 78* | -2 | 2 | 7 | 0.34 | 105* | 11
CC(C)N1C(=O)C2(OCCCO2)c2cc(Br)ccc21 | . | 2 | 1 | -91 | . | 2 | .
CC1C/C(=N/Nc2nc3ccccc3[nH]2)CC(C)(C)C1 (stereo unspecified) | -32 | 7 | 3 | -1 | -0.56 | 34* | 31*
O=C(N/N=C/c1ccc(Br)cc1)c1ccc(NC(=O)c2ccccc2)cc1 | . | -7 | . | . | . | . | .
CCOC(=O)C(=O)Nc1ccccc1C(=O)Nc1ccc(OC)cc1 | -22 | 1 | 0 | -8 | 0.26 | 0 | .
Cc1cc(C)c(/C=N/NC(=O)c2nnn(-c3nonc3N)c2CN2CCC(C)CC2)c(C)c1 | . | -2 | 2 | -6 | . | 32* | 6
Cc1nc(N2CCOCC2)nc(Oc2ccccc2F)c1[N+](=O)[O-] | 27 | 10 | 2 | 3 | 0.19 | 1 | .
COc1cc(C(=O)NNC(=O)C2CSC3(C)CCC(=O)N23)cc(OC)c1OC (stereo unspecified) | . | -9 | 0 | . | . | 2 | .
CCO[C@H]1OC(C(=O)N2CCOCC2)=C[C@@H](c2ccc(Br)cc2)[C@@H]1CCCO | 10 | -2 | 2 | -10 | 0.16 | -3 | .
O=[N+]([O-])c1cc(/C=N/NC(=S)Nc2ccccc2Cl)ccc1Cl | -93 | 29 | 7 | -4 | -0.38 | 1 | .
CCC1CC(C(=O)Nc2ccccc2)C(=O)O1 (stereo unspecified) | . | 4 | 2 | . | . | 2 | .
O=[N+]([O-])c1ccccc1/C=C/C=N/n1c(-c2cc(-c3ccccc3)n[nH]2)n[nH]c1=S | -2 | 5 | 0 | -12 | 0.087 | 39* | 4
Cc1cc(C)c(NC(=O)C(C)OC(=O)c2cc(Br)c(Br)s2)c(C)c1 (stereo unspecified) | 52 | -3 | -2 | 1 | -0.38 | 1 | .
SMILES | CHOP inhibitor | Beta2AR agonist | CHOP UPR activ | pCIP destab | Dynein cargo inh | UPR XBP1 act | UPR XBP1 confirm
CCOc1cc(/C=N\Nc2ccc([N+](=O)[O-])cc2)ccc1OCC(=O)Nc1ccc(C)c(C)c1 | 27 | -46 | 7 | -111 | -0.95 | 44* | 66*
O=C(CCN1C(=O)/C(=C/c2ccccc2Cl)SC1=S)Nc1ccccn1 | . | -2 | 1 | -8 | . | 0 | .
CCOC(=O)c1nnc(-c2ccc(C)cc2)nc1Oc1ccc(Cl)cc1Cl | 65 | 17 | 31 | 3 | -3.2 | 94* | 124*
O=c1[nH]c(CSc2ncnc3sc(-c4ccccc4)cc23)nc2ccccc12 | -15 | 3 | 1 | 3 | -0.11 | 87* | 142*
O=C(CN1CCC(Cc2ccccc2)CC1)N1CCc2ccccc2C1 | 24 | -10 | -1 | 4 | 0.45 | 0 | .
COc1cc(NC2CCCCC2O)c2nc(-c3ccc(Cl)cc3)ccc2c1 (stereo unspecified) | -18 | 26 | 26 | 0 | -2.5 | 31* | 16
c1ccc(-c2cc(-c3nnc4n3N=C(c3ccc5ccccc5c3)CS4)[nH]n2)cc1 | -14 | 1 | 31 | -17 | 0.23 | 32* | 4
Cc1ccccc1NC(=O)c1cnn(-c2ccccc2)c1C | . | -4 | 1 | 0 | . | 0 | .
CN(C)CC/C=C1\c2ccc(F)cc2Sc2cc(F)c(Cl)cc21 | . | 32 | 2 | . | . | 86* | 122*
CCOC(=O)c1nnc(-c2ccc(C)cc2)nc1Sc1ccccc1Cl | 54 | 11 | 25 | -15 | 0.0079 | 33* | 48*
Cc1ccc2c(c1)C(=O)C(=O)N2Cc1ccc(Br)cc1 | . | 19 | 2 | . | . | 52* | 40*
CCC1CCCCN1C(=O)CSc1nc2ncccc2[nH]1 (stereo unspecified) | . | -7 | 0 | -4 | . | -4 | .
COc1ccccc1OCC(=O)Sc1ccc(C)cc1 | 75* | -38 | 7 | 6 | -0.66 | 34* | 19
Cc1ccc(S(=O)(=O)N2CCCCC2)cc1NC(=O)CSc1ncnc2ccccc12 | -6 | -16 | 1 | 7 | -0.75 | -2 | .
c1ccc(-c2nc(NCc3cccnc3)c3ccccc3n2)cc1 | -6 | -19 | 0 | -9 | -0.069 | 1 | .
C=CCn1c(SCCNC(C)=O)nc2cc(-c3ccccc3)sc2c1=O | . | -7 | 4 | -8 | . | 1 | .
Cc1ccc2c(c1)c(N=NC(N)=S)c(O)n2Cc1ccccc1 | 1 | -9 | 9 | -1 | 0.43 | 33* | 41*
CCOc1ccc(N(CC(=O)N2CCCCCC2)S(=O)(=O)c2ccc(F)cc2)cc1 | . | -5 | -1 | -5 | . | -2 | .
